Measurements from different studies.
Each line is one published result; the experiments were not run side by side.
Target: Homeodomain-interacting protein kinase 3 (HIPK3, Homo sapiens, UniProt Q9H422)

SMILES	effect on	technique	tested at	remaining binding [%]
O=C(NCCCN1CCOCC1)c1ccc(Nc2ncc(Cl)c(-c3ccc(Cl)s3)n2)cc1	binding	competition with immobilised ligand	1 µM	15
CCCCN(CCCC)C(=O)CN1C[C@@H](c2cc(OC)c3c(c2)OCO3)[C@H](C(=O)O)[C@H]1CC(C)(C)CCC	cell-free assay	competition with immobilised ligand	1 µM	100
CCN1CCN(Cc2ccc(C(=O)Nc3ccc(C)c(Oc4ccc5c(c4)CC(=O)N5)c3)cc2C(F)(F)F)CC1	binding	competition with immobilised ligand	1 µM	100
COc1ncc2cc3ccccc3nc2c1C#N	cell-free assay	competition with immobilised ligand	5 µM	100
Cn1nc(C(F)(F)F)cc1-c1cnc(N2CCc3cc(S(=O)(=O)Nc4c(F)cc(Cl)cc4F)cc(N4CCCC4=O)c32)nc1	cell-free assay	competition with immobilised ligand	1 µM	85
O=C(NCCCN1CCOCC1)c1ccc(Nc2nccc(-c3cc4ccccc4s3)n2)cc1	binding	competition with immobilised ligand	1 µM	39
O=C(O)c1cc(-c2ccc(C3CCNCC3)cc2)c2ccc(-c3ccc(C(F)(F)F)cc3)cc2c1	cell-free assay	competition with immobilised ligand	1 µM	100
C[C@@H]1CCN(c2nccc(-c3cnn4ncccc34)n2)C1	binding		1 µM	68
C[C@@H](c1ccc(-n2cnc3c(N)ncnc32)cc1)N1CCc2nn(C)c(Cc3ccccc3)c2C1=O	binding	competition with immobilised ligand	0.1 µM	64
CN(C)C(=O)Cn1cc(-c2nc(C3(c4ccc(-c5cnc(N)nc5)cc4)CC3)no2)cn1	cell-free assay	competition with immobilised ligand	1 µM	71
CN(c1nccc(-c2cnn3ncccc23)n1)C1CC1	binding		1 µM	100
c1cncc(-c2cccc(Nc3nccc(NC4CCCCC4)n3)c2)c1	binding	competition with immobilised ligand	10 µM	57
CN(CCCC(F)(F)F)c1nccc(-c2cnn3ncccc23)n1	binding		1 µM	88
O=C(c1ccc(Nc2ncc(Cl)c(-c3cc4ccccc4s3)n2)cc1)N1CCC(N2CCCC2)CC1	binding	competition with immobilised ligand	1 µM	1.8
N[C@@H]1CCN(c2nccc(-c3cnn4ncccc34)n2)C1	binding		1 µM	83
COc1cnc(Nc2cccc(S(N)(=O)=O)c2)nc1N1CCN(c2ccccc2)CC1	binding	competition with immobilised ligand	1 µM	100
COc1ccnn2ncc(-c3ccnc(N(C)C)n3)c12	binding		1 µM	80
O=C(Nc1ccc(Oc2ccc(F)cc2)cc1)N1CCc2ncccc2[C@H]1c1ccc(F)cc1	cell-free assay	competition with immobilised ligand	1 µM	92
CC1CCCN1c1nccc(-c2cnn3ncccc23)n1 (stereo not shown)	binding		1 µM	100
O=C(Nc1c[nH]nc1C(=O)NC1CCNCC1)c1cc(F)cc(F)c1	binding	competition with immobilised ligand	1 µM	41
CN(C)c1nccc(-c2cnn3ncccc23)n1	binding		1 µM	51
CS(=O)(=O)c1cc(C2(NC(=O)c3cncc4c3cnn4-c3ccc(F)cc3)CC2)ccn1	cell-free assay	competition with immobilised ligand	1 µM	85
